Bioassay records as filed in PubChem.
TRPC4 PAM = positive allosteric modulators of TRPC4, primary screen, cell-based, mouse TRPC4beta, HEK293 mu-opioid, Fluo-4 calcium; DAMGO EC20, Fluo-4 Ca2+ flux; hits give high values; B-score at 10 µM; 310,000 tested, 0.42% active; AID 2227, 2009;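 active = B-score of calcium response area above 5 SD of library B-scores, with initial fluorescence ratio within 5 SD of library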;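 note: B-score of integrated fluorescence ratio over time as area under calcium response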
TRPC6 activator = mouse TRPC6 channel activators, primary screen, cell-based, HEK293, membrane potential dye | 310,000 tested, 0.13% active | HEK293-TRPC6 membrane potential dye fluorescence; hits give high values | Short transient receptor potential channel 6 (Mus musculus), Q61143 | AID 2550, 2010 | B-score at 10 µM;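 active = B-score of the integrated fluorescence ratio above library mean plus 3 SD, and starting fluorescence ratio within library mean plus 5 SD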;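 note: higher score means more depolarization so channel activation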
Target sequence (Q61143 whole entry, looked up): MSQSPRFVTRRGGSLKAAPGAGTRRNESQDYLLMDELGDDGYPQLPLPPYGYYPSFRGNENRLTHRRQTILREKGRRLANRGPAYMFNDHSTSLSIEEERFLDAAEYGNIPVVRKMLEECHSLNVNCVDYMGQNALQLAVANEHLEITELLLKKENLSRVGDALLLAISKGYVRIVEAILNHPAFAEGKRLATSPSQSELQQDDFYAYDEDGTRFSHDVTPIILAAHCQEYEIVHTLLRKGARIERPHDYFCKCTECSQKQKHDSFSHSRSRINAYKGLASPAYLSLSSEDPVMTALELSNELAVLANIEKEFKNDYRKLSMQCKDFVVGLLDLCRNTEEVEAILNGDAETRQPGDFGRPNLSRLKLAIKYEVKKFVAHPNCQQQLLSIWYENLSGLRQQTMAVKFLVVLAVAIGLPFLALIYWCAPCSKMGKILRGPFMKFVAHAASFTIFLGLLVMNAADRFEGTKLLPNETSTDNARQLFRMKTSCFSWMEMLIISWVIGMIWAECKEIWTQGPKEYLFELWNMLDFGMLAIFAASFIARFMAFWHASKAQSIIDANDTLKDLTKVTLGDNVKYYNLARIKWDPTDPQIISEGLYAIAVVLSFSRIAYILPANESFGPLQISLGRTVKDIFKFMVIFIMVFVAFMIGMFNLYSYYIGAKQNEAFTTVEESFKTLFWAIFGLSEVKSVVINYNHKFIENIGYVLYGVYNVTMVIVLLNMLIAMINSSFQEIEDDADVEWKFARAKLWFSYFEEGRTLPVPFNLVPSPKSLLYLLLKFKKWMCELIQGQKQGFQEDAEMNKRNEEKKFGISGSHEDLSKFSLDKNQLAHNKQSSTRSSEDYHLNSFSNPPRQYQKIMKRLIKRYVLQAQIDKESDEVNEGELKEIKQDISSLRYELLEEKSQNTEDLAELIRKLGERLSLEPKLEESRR
TRPC6 inhibitor = mouse TRPC6 channel inhibitors, primary screen, cell-based, HEK293, membrane potential dye. Short transient receptor potential channel 6 (Mus musculus), Q61143. AID 2553, 2010. 310,000 tested, 1.1% active. B-score at 10 µM. ACh-evoked depolarization; hits give low values;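 active = B-score under library mean minus 3 SD, initial fluorescence not abnormally high, positive integrated signal ratio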;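 note: B-score derived from integrated fluorescence ratio over the kinetic read; more negative B-score means stronger inhibition of depolarization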
TRPC4 inh = inhibitors of mouse TRPC4 channel, primary screen, Fluo4 calcium, HEK293 TRPC4beta/mu-opioid cells. DAMGO-evoked Fluo4 calcium flux; hits give low values. B-score at 10 µM. 300,000 tested, 0.39% active. AID 2247, 2010;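 active = B-score over 3 SD under the library average, no early fluorescence shift, positive overall ratio signal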
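Assay system – HEK293 line stably carrying TRPC4beta and mu-opioid receptor · Doses – single dose · Detection – Fluo4 calcium-dye fluorescence, kinetic read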
TRPC4 agonist = activators of mouse TRPC4 channel, primary screen, Fluo4 calcium, HEK293 TRPC4beta/mu-opioid cells; Short transient receptor potential channel 4 (Mus musculus), Q9QUQ5; Fluo4 calcium fluorescence; hits give high values; B-score at 10 µM; 310,000 tested, 0.49% active;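 active = B-score above 5 SD of library B-scores, and initial fluorescence ratio not above library mean plus 5 SD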;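 note: positive B-score marks a calcium rise read as TRPC4 activation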
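Test system: HEK293 cells stably co-expressing mouse TRPC4beta and mu-opioid receptor | Schedule: Fluo4 dye loading 45 min at room temperature, 110 s recording | Measured by: Kinetic Fluo4 calcium fluorescence, 5 s baseline at 1 Hz | Evaluation: B score of integrated ratio | Controls: Buffer (low) and maximal DAMGO (high)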
TRPC4 sel inh 2 = second selectivity test of TRPC6 inhibitors: effect on mouse TRPC4 | HEK293 TRPC4/MOR, membrane potential dye fluorescence; channel activated by saturating DAMGO dose | 920 tested, 42% active | shares compounds with TRPC6 inhibitor | AID 2776 | inhibition, % at 10 µM;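 active = compounds whose fluorescence signal differed from control wells by over 3 SD, either direction, in both duplicate plates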
TRPC4 spec = mouse TRPC4 modulation by TRPC6 hits, confirmation, selectivity assay for TRPC6 inhibitor project, cell-based, HEK293 TRPC4/mu-opioid, membrane potential dye; activity change, negative = inhibition, % at 10 µM; AID 2777, 2010; membrane potential fluorescence; 920 tested, 61% active; shares compounds with TRPC6 inhibitor;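 active = rise or fall in signal beyond 3 SD of buffer-only wells in both replicate plates, either sign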;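 note: integrated kinetic ratio of fluorescence range over baseline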
HEK293 MPD ctr 2-1 = nonspecific membrane potential effects, parental HEK293, confirmation, counter-screen for TRPC6 inhibitor project, cell-based, second counter screen. shares compounds with TRPC6 inhibitor. parental HEK293 membrane potential dye fluorescence; maximal acetylcholine challenge after compound addition. signal change vs control, % at 10 µM. 920 tested, 31% active. AID 2779, 2010;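 active = membrane potential signal moving either way by over 3 SD of the maximum-effect control, in both duplicate plates, meaning non-specific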
HEK293 MPD ctr-1 = membrane potential modulation in parental HEK293, confirmation, counter-screen for TRPC6 inhibitor project, cell-based | shares compounds with TRPC6 inhibitor | 920 tested, 60% active | membrane potential signal change, % at 10 µM | parental HEK293 membrane potential dye fluorescence;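 active = membrane potential signal shifting up or down by more than 3 SD of buffer-only wells, on both duplicate plates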
HEK293 MPD ctr-2 = parental HEK293 membrane potential modulation, confirmation, counter-screen for TRPC6 modulator project, cell-based | shares compounds with TRPC6 inhibitor | membrane potential dye fluorescence | membrane potential signal change, % at 10 µM | 2,400 tested, 51% active | AID 488924, 2010;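 active = membrane potential signal moves up or down beyond 5 SD from buffer-only wells, on both duplicate plates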
HEK293 MPD ctr 2-2 = parental HEK293 nonspecific activity of TRPC6 modulators, second screen | shares compounds with TRPC6 inhibitor | 2,400 tested, 14% active | membrane potential dye fluorescence; after compound, maximal acetylcholine stimulation | inhibition, % at 10 µM;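 active = membrane potential signal drops by more than 5 SD from the mean control signal, in both duplicate plates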;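 note: plate controls were acetylcholine ECmax control wells for no effect and buffer only wells for full effect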
TRPC4/MOR mod = TRPC4 modulation by TRPC6 hit compounds, confirmation, selectivity assay for TRPC6 modulator project, cell-based, HEK293 TRPC4/mu-opioid, membrane potential dye, mouse | shares compounds with TRPC6 inhibitor | membrane potential fluorescence | percent change from control (negative = decrease, positive = increase), % at 10 µM | 2,400 tested, 69% active | AID 488927, 2010;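 active = membrane potential signal moved up or down beyond 5 SD of buffer control wells, in both duplicate plates, actives on both sides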;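 note: plate controls were assay buffer wells for no effect and DAMGO maximal-effect wells for full effect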
TRPC4/MOR inh 2 = mouse TRPC4 off-target activity of TRPC6 modulators, second screen; shares compounds with TRPC6 inhibitor; HEK293 TRPC4/mu-opioid, membrane potential dye fluorescence; stimulated with maximal-effect DAMGO; inhibition, % at 10 µM; 2,400 tested, 55% active;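 active = drop in membrane potential signal beyond 5 SD of the control wells in both duplicate plates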;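 note: TRPC4 counter screen for TRPC6 hits run under conditions tuned for TRPC6 not TRPC4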
TRPC6 block conf = mouse TRPC6 channel inhibitors, confirmation, HEK293 cells, membrane potential dye, duplicate. shares compounds with TRPC6 inhibitor. ACh-evoked depolarization. inhibition, % at 10 µM. 3,300 tested, 43% active;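 active = fluorescence ratio falls more than 5 SD below the full-stimulation control mean, in both duplicate runs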;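 note: integrated fluorescence ratio of peak minus minimum over baseline after agonist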
TRPC6 act conf = mouse TRPC6 channel activators, confirmation, HEK293 cells, membrane potential dye, duplicate | HEK293-TRPC6 membrane potential dye fluorescence, FDSS | 2,800 tested, 11% active | shares compounds with TRPC6 inhibitor | activation, % at 10 µM | AID 488961, 2010;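 active = ratio signal rise beyond 5 SD above unstimulated control wells' mean, seen in both duplicate runs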;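 note: plate controls were buffer EC0 wells for no effect and acetylcholine ECmax response for full effect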
Starred values were filed as active, the others as inactive; i = inactive; . = no result shown. An excerpt weighted towards active compounds, which were near 2.3% of everything screened.

SMILES	TRPC4 PAM	TRPC6 activator	TRPC6 inhibitor	TRPC4 inh	TRPC4 agonist	HEK293 MPD ctr-2	HEK293 MPD ctr 2-2	TRPC4/MOR mod	TRPC4/MOR inh 2	TRPC6 block conf	TRPC6 act conf	others
Cc1cccc(-n2nc(C(=O)c3ccco3)cc(-c3nc4ccccc4[nH]3)c2=N)c1	i	i	-5.4*	i	i	i	i	20%*	45%*	i	i
O=C1CCc2cc(S(=O)(=O)Nc3ccc(F)cc3)cc3c2N1CC3	i	i	i	i	i	.	.	.	.	.	.
Cc1cc(NC(=O)CSc2ccc3nnc(-c4cccs4)n3n2)no1	i	i	-5.3*	i	i	-159%*	i	-36%*	i	i	i
CC(C)(C)NC(=O)CN(C(=O)c1snc(C(=O)NC2CCCCC2)c1N)c1ccc(F)cc1	i	i	i	i	i	.	.	.	.	.	.
O=C(CSc1ccc(-c2cccnc2)nn1)Nc1ccc(F)c(F)c1	i	i	i	i	i	.	.	.	.	.	.
c1cc(Nc2ncnc3sc4c(c23)CCC4)ccn1	i	i	-5.6*	i	i	-242%*	67%*	-39%*	38%*	55%*	i
NS(=O)(=O)c1ccc(CCNCc2ccccc2OCc2ccc(Cl)cc2)cc1	i	i	-6.8*	-5*	i	.	.	.	.	62%*	i	TRPC4 sel inh 2=30%*;TRPC4 spec=i;HEK293 MPD ctr 2-1=i;HEK293 MPD ctr-1=2.1%*
Cc1ncc(CSc2nc3ccccc3[nH]2)c(N)n1	i	i	i	i	i	.	.	.	.	.	.
CSc1cccc(NC(=S)N(CCCN2CCCC(C)C2)Cc2cccs2)c1 (centres undefined)	i	i	-8.1*	i	i	.	.	.	.	56%*	i	TRPC4 sel inh 2=48%*;TRPC4 spec=2.2%*;HEK293 MPD ctr 2-1=i;HEK293 MPD ctr-1=3.1%*
O=C(O)c1ccc(NC(=O)C2(c3ccccc3)CCCC2)cc1	i	i	i	i	i	.	.	.	.	.	.
O=C1c2cccc(Cl)c2C(=O)c2c1cccc2N1CCCC1	i	i	-8.3*	i	i	-98%*	i	-26%*	76%*	i	i
CCOc1ccc(N(C)S(=O)(=O)c2c[nH]c(C(=O)OC)c2)cc1	i	i	i	i	i	.	.	.	.	.	.
CN(C)/C=C1/C(=O)N(c2ccc([N+](=O)[O-])cc2)N=C1c1ccccc1	i	i	i	i	i	.	.	.	.	.	.
N=c1c(C(=O)NC2CCCC2)cc2c(=O)n3ccccc3nc2n1C1CCCCC1	i	i	-6.5*	i	i	-188%*	i	-30%*	50%*	44%*	i
COc1ccccc1C(=O)C1CCCN(Cc2ccc3c(c2)OCCO3)C1 (centres undefined)	i	i	i	i	i	.	.	.	.	.	.
S=C(NCc1cccnc1)Nc1ccc(Oc2ccc(Cl)cc2)cc1	i	i	i	i	i	.	.	.	.	.	.
COc1cccc(C(=O)Nc2cc([N+](=O)[O-])ccc2N2CCN(C)CC2)c1	i	i	-11*	i	i	-372%*	i	-61%*	56%*	50%*	i
Oc1ccccc1N=Cc1c(O)ccc2ccccc12	i	i	-5.3*	i	i	i	i	38%*	i	i	.
CCOC(=O)c1nnn(-c2nc(OC)nc(N3CCCC3)n2)c1-c1ccccc1	i	i	i	i	i	.	.	.	.	.	.
N/C(=N\OC(=O)c1ccco1)c1cccc(Br)c1	i	i	i	i	i	.	.	.	.	.	.
Cc1cccc(N2CC(C(=O)Nc3nnc(SCC(=O)N4CCOCC4)s3)CC2=O)c1 (centres undefined)	i	i	i	i	i	.	.	.	.	.	.
Cc1ccc(-c2nnc(CSc3nc(C(C)C)nc4sc(C)c(C)c34)o2)cc1	i	i	-5.5*	i	i	i	i	i	i	i	i
COc1cc(/C=N/Nc2nncc3ccccc23)cc(OC)c1OC	i	i	-7.9*	i	i	.	.	.	.	i	i	TRPC4 sel inh 2=i;TRPC4 spec=-25%*;HEK293 MPD ctr 2-1=i;HEK293 MPD ctr-1=-458%*
Cc1cc(OCC(=O)Nc2ccc(N3CCN(C)CC3)cc2)ccc1Cl	i	i	-5.1*	-6*	i	i	i	30%*	52%*	i	i
